Results published in ChEMBL document CHEMBL1125831, “Synthesis and quantitative structure-activity relationship analysis of 2-(aryl or heteroaryl)quinolin-4-amines, a new class of anti-HIV-1 agents” (J Med Chem, 1991).

How the values were obtained:
[1] = system: Human immunodeficiency virus 1; test: In vitro antiviral activity in Phytohemagglutininin stimulated human PBM cells infected with HIV-1 (strain LAV-1); assay type: functional, organism-based; conditions: Human immunodeficiency virus 1, PBMC
Procedure, shortened: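 […] human PBM cells stimulated with phytohemagglutinin, then infected with HIV-1 strain LAV-1. Antiviral activity reported as median effective concentration (EC50).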

[2] = In vitro toxicity on uninfected Phytohemagglutininin stimulated human PBM cell; assay type: cell-based
Procedure, shortened: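 Human PBM cells stimulated with phytohemagglutinin and left uninfected. Cell toxicity reported as minimum toxic concentration (MTC).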

Structure (SMILES) | EC50 [1] | MTC [2]
Nc1cc(-c2ccccn2)nc2ccccc12 | 8.56 µM | 100 µM
CCN(CCN(C)C)c1cc(-c2ccncc2)nc2ccccc12 | 100 µM | 100 µM
CN1CCN(c2cc(-c3cccs3)nc3ccccc23)CC1 | 9.07 µM | 
CN(C)CCNc1cc(-c2ccncc2)nc2ccccc12 | 36.9 µM | 100 µM
c1cncc(-c2cc(N3CCCCC3)c3ccccc3n2)c1 | 20 µM | 100 µM
CC1CCCN(c2cc(-c3ccccn3)nc3ccccc23)C1 (stereo not given) | 4.86 µM | 100 µM
c1ccc(-c2cc(N3CCOCC3)c3ccccc3n2)nc1 | 18.5 µM | 
CN(C)CCNc1cc(-c2cccs2)nc2ccccc12 | 0.57 µM | 10 µM
CC1CCCCN1c1cc(-c2ccccn2)nc2ccccc12 (stereo not given) | 4.24 µM | 100 µM
CN1CCN(c2cc(-c3ccccn3)nc3ccccc23)CC1 | 5.51 µM | 
CN(C)CCNc1cc(-c2cccnc2)nc2ccccc12 | 1.51 µM | > 100 µM
Nc1cc(-c2cccnc2)nc2ccccc12 | 1 µM | 85.7 µM
CN(C)CCNc1cc(-c2ccco2)nc2ccccc12 | 0.91 µM | > 1 µM
CC(C)CNc1cc(-c2ccccc2)nc2ccccc12 | 50.6 µM | 100 µM
CN(C)CCNc1cc(-c2ccccc2)nc2ccccc12 | 10 µM | 100 µM
c1cncc(-c2cc(N3CCCC3)c3ccccc3n2)c1 | 33.7 µM | 100 µM
CCN(CCN(C)C)c1cc(-c2ccccn2)nc2ccccc12 | 13.2 µM | 
COc1ccc(-c2cc(NCCN(C)C)c3ccccc3n2)cc1 | 10.4 µM | 10 µM
CN1CCN(c2cc(-c3ccncc3)nc3ccccc23)CC1 | 68.2 µM | 
CC1CCCN(c2cc(-c3ccccc3)nc3ccccc23)C1 (stereo not given) | 16.7 µM | 100 µM
CN1CCN(c2cc(-c3ccco3)nc3ccccc23)CC1 | 15.8 µM | 

Continued, in another order:

EC50 [1] | Structure (SMILES) | MTC [2]
2.81 µM | c1ccc(-c2cc(N3CCSCC3)c3ccccc3n2)nc1 | 
100 µM | CN(C)CCNc1cc(-c2ccc(Cl)cc2)nc2ccccc12 | 
24.2 µM | CCN(CCN(C)C)c1cc(-c2cccnc2)nc2ccccc12 | 100 µM
13.2 µM | CN(C)CCNc1cc(-c2ccc(F)cc2)nc2ccccc12 | 100 µM
26.4 µM | CC1CCCCN1c1cc(-c2ccccc2)nc2ccccc12 (stereo not given) | 100 µM
4.47 µM | Cc1ccc(-c2cc(NCCN(C)C)c3ccccc3n2)cc1 | 10 µM
13.2 µM | CN1CCN(c2cc(-c3ccccc3)nc3ccccc23)CC1 | 100 µM
1.35 µM | CN(C)CCNc1cc(-c2ccccn2)nc2ccccc12 | 100 µM
44.2 µM | CN(C)CCNc1cc(-c2ccc(Br)cc2)nc2ccccc12 | 100 µM
34.8 µM | CCN(CCN(C)C)c1cc(-c2ccccc2)nc2ccccc12 | 
100 µM | CC(C)(C)Nc1cc(-c2ccccc2)nc2ccccc12 | 
34.3 µM | Nc1cc(-c2cccs2)nc2ccccc12 | 10 µM
1 µM | CN1CCN(c2cc(-c3cccnc3)nc3ccccc23)CC1 | > 100 µM
100 µM | CC(C)Nc1cc(-c2ccccc2)nc2ccccc12 | > 100 µM
4.08 µM | CC1CCN(c2cc(-c3ccccn3)nc3ccccc23)CC1 | 100 µM
32.4 µM | CCN(CCN(C)C)c1cc(-c2cccs2)nc2ccccc12 | 100 µM
25.7 µM | Nc1cc(-c2ccccc2)nc2ccccc12 | 
